Measurements: ChEMBL document CHEMBL1130193, “Synthesis, cardiotonic activity, and structure-activity relationships of 17 beta-guanylhydrazone derivatives of 5 beta-androstane-3 beta, 14 beta-diol acting on the Na+,K(+)-ATPase receptor” (J Med Chem, 1997)

Tests used:
Cavia porcellus [1] = organism: Cavia porcellus; assay: In vitro inotropic activity was determined by the affects of contractile force on guinea pig left atrium; Maximal increase in force of contraction; assay type: functional; conditions: Cardiac atrium
How it was run: (§1)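 Isolated atrium preparations in solution bubbled with 95% O2/5% CO2, driven by platinum electrodes with square-wave pulses at 1 Hz (1 ms, twice threshold voltage). After 60 min equilibration, cumulative concentrations were added, each kept until maximal response or arrhythmias appeared.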

Cavia porcellus [2] = organism: Cavia porcellus; assay: (§2) In vitro inotropic activity was determined by the affects of contractile force on guinea pig left atrium.; assay type: functional, organism-based; conditions: Cardiac atrium; how it was run: as §1
Cavia porcellus [3] = organism: Cavia porcellus; assay: In vitro inotropic activity was determined by the affects of contractile force on guinea pig left atrium; assay type: functional, Cardiac atrium; how it was run: as §1
[4] = Arrhythmogenic activity was determined by the onset of the first series of ectopic beats; assay type: functional, Heart; how it was run: as §1
[5] = target: Sodium/potassium-transporting ATPase subunit alpha-1 (Canis lupus familiaris, UniProt P50997); assay: Inhibition of Na+/K+ ATPase from dog kidney
[6] = % of preparations of arrhythmogenic activity was determined by the onset of the first series of ectopic beats; assay type: functional, Heart; parameters: concentration or dose not given beside the values; how it was run: as §1
Cavia porcellus [7] = organism: Cavia porcellus; assay: as §2; assay type: functional, Cardiac atrium; how it was run: as §1

C[C@]12CC[C@H](O)C[C@H]1CC[C@@H]1[C@@H]2CC[C@]2(C)[C@@H](/C=N/N=C(N)N)CC[C@]12O.Cl
Emax (Cavia porcellus [1]): 265%
EC50 (Cavia porcellus [2]): 4 µM
concentration giving Emax (Cavia porcellus [3]): 30 µM
Activity [4]: 30 µM
IC50 [5]: 1.58 µM
Activity [6]: 57%

C[C@]12CC[C@H](O)C[C@H]1CC[C@@H]1[C@@H]2CC[C@]2(C)[C@@H](/C=N/NC3=NCCN3)CC[C@]12O
Emax (Cavia porcellus [1]): 129%
EC50 (Cavia porcellus [2]): 17 µM
concentration giving Emax (Cavia porcellus [3]): 300 µM
Activity [4]: 300 µM
Activity [6]: 0%

C[C@]12CC[C@H](O)C[C@H]1CC[C@@H]1[C@@H]2CC[C@]2(C)[C@@H](/C=C/C=C/C=N/N=C(N)N)CC[C@]12O
Emax (Cavia porcellus [1]): 98%
EC50 (Cavia porcellus [2]): 15 µM
concentration giving Emax (Cavia porcellus [3]): 100 µM
Activity [4]: 300 µM
IC50 [5]: 7.94 µM
Activity [6]: 100%

C[C@H]1O[C@@H](O[C@H]2[C@@H](O)C[C@H](O[C@H]3[C@@H](O)C[C@H](O[C@H]4CC[C@@]5(C)[C@H](CC[C@@H]6[C@@H]5C[C@@H](O)[C@]5(C)[C@@H](C7=CC(=O)OC7)CC[C@]65O)C4)O[C@@H]3C)O[C@@H]2C)C[C@H](O)[C@@H]1O [DIGOXIN]
EC50 (Cavia porcellus [2]): 0.4 µM
concentration giving Emax (Cavia porcellus [3]): 1 µM
Activity [4]: 3 µM
Activity [6]: 50%

C[C@]12CC[C@H](O)C[C@H]1CC[C@@H]1[C@@H]2CC[C@]2(C)[C@@H](/C=C/C3=CC(=O)OC3)CC[C@]12O
Emax (Cavia porcellus [1]): 110%
EC50 (Cavia porcellus [2]): 14 µM
concentration giving Emax (Cavia porcellus [7]): 100 µM
Activity [4]: 300 µM
IC50 [5]: 3.98 µM
Activity [6]: 0%

C[C@]12CC[C@H](O)C[C@H]1CC[C@@H]1[C@@H]2CC[C@]2(C)[C@@H](C3=CC(=O)OC3)CC[C@]12O [DIGITOXIGENIN]
Emax (Cavia porcellus [1]): 200%
EC50 (Cavia porcellus [2]): 0.6 µM
concentration giving Emax (Cavia porcellus [7]): 3 µM
Activity [4]: 10 µM
IC50 [5]: 0.5 µM
Activity [6]: 60%

C[C@]12CC[C@H](O)C[C@H]1CC[C@@H]1[C@@H]2CC[C@]2(C)[C@@H](/C=C/C=N/NC3=NCCN3)CC[C@]12O
Emax (Cavia porcellus [1]): 136%
EC50 (Cavia porcellus [2]): 9 µM
concentration giving Emax (Cavia porcellus [3]): 100 µM
Activity [4]: 100 µM
Activity [6]: 50%

C[C@]12CC[C@H](O)C[C@H]1CC[C@@H]1[C@@H]2CC[C@]2(C)[C@@H](CNN=C(N)N)CC[C@]12O.Cl
Emax (Cavia porcellus [1]): 166%
EC50 (Cavia porcellus [2]): 8 µM
concentration giving Emax (Cavia porcellus [3]): 30 µM
Activity [4]: 100 µM
IC50 [5]: 2 µM
Activity [6]: 0%

C[C@]12CC[C@H](O)C[C@H]1CC[C@@H]1[C@@H]2CC[C@]2(C)[C@@H](/C=N/NC3=NCCCN3)CC[C@]12O
Emax (Cavia porcellus [1]): 62%
EC50 (Cavia porcellus [2]): 5 µM
concentration giving Emax (Cavia porcellus [3]): 30 µM
Activity [4]: 30 µM

C[C@]12CC[C@H](O)C[C@H]1CC[C@@H]1[C@@H]2CC[C@]2(C)[C@@H](/C=C/C=N/N=C(N)N)CC[C@]12O
Emax (Cavia porcellus [1]): 140%
EC50 (Cavia porcellus [2]): 0.4 µM
concentration giving Emax (Cavia porcellus [3]): 3 µM
Activity [4]: 3 µM
IC50 [5]: 0.16 µM
Activity [6]: 20%
